# High-throughput results as filed in PubChem BioAssay.
# TAAR1 ag – agonists of human TAAR1; CHO RD-HGA16 TAAR1, Fluo-8 calcium fluorescence; vehicle wells 0%, saturating PEA agonist 100%; activation, % at 3 µM; hit rate 0.99% among 360,000; AID 624467;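 active = activation above the mean activation of all test compounds in the run plus 3 SD, cut at about 38% in these data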
# Target sequence (Q96RJ0 whole entry, looked up): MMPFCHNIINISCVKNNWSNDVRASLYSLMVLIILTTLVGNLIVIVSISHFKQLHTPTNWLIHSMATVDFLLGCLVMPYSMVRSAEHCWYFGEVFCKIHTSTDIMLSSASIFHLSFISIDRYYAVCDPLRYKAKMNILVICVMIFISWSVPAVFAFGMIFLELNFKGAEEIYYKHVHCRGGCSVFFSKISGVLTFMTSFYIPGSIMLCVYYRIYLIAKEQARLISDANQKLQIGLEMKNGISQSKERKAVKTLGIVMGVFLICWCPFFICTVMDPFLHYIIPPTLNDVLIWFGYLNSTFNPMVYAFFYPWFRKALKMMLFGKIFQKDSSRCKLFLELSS
#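 Test system: RD-HGA16 (CHO) cells co-expressing Gα16 and hTAAR1; dosing: one-point dosing at 3 µM (nominal); timing: 17-24 h seeding, 75 min 37 °C dye, 30 min RT; signal: kinetic Fluo-8 calcium fluorescence; read-out basis: % activation relative to PEA EC100 response; controls: DMSO and PEA EC100; replicates: n 1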
# GPR7 antag – human neuropeptides B/W receptor 1 antagonism; P48145; GPR7-expressing cells, fluorescence antagonist assay; inhibition, % at 4.4 µM; hit rate 1.1% among 290,000; AID 1861; in the data active = inhibition above about 16%, passing the limit was not always enough;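 also: cells stimulated with the agonist NPW; 0% = agonist with vehicle and 100% = vehicle without agonist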
# Target sequence (P48145 whole entry, looked up): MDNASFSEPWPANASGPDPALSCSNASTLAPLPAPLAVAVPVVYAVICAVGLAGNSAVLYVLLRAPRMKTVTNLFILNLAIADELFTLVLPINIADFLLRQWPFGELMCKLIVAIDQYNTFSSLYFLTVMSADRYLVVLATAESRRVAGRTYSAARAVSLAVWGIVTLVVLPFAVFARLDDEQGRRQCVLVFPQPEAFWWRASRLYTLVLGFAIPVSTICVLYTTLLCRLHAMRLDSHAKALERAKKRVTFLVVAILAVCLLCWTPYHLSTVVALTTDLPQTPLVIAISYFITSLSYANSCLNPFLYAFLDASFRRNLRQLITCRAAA
# OX1R antag-1 – human HCRTR1 antagonism; O43613; CHO/OX1R cells, Fluo-8 calcium fluorescence, orexin A; inhibition, % at 5 µM; hit rate 0.43% among 330,000; AID 434989;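 active = inhibition above its plate's threshold, mean inhibition of all tested compounds on the plate plus 3 SD, cut at about 37% in these data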;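 also: 0% = orexin A challenge wells and 100% = SB-334867-A antagonist wells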
# TAAR1 antagonist – antagonists of human TAAR1; Q96RJ0; CHO RD-HGA16 TAAR1, Fluo-8 calcium fluorescence, antagonist; inhibition, % at 3 µM; hit rate 1.5% among 360,000; AID 624466;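 active = inhibition above a per-plate cutoff, the mean inhibition of test compounds on that plate plus 3 SD, cut at about 49% in these data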;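 also: 0% = DMSO plus EC80 beta-PEA response and 100% = DMSO alone without agonist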
#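 Test system: RD-HGA16 CHO cells with stable hTAAR1 and Gα16 / Probe or stimulus: EC80 β-phenethylamine stimulus / Times: seeding 17-24 h prior, 75-min 37 °C, 30-min RT dye loading / Detection: Fluo-8 calcium-sensitive fluorescence / Read-out basis: % inhibition scaled between DMSO and EC80 PEA controls / Repeats: singlicate, one well per test compound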
# CHO parental Ca – signal in parental CHO cells, OX1R antagonist counter-screen | parental CHO-K1, ATP-induced calcium, Fluo-8 fluorescence | inhibition, % at 5.6 µM | hit rate 0.63% among 330,000 | AID 463079;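 active = inhibition above that plate's mean sample inhibition plus 3 SD, cut at about 26% in these data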;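 also: 0% = ATP-challenged DMSO wells and 100% = DMSO wells without ATP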
#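 Assay system – parental CHO cells · Reagent – ATP stimulus · Detection – intracellular calcium via Fluo-8 no-wash fluorescent dye · Evaluation – percent inhibition of ATP-evoked calcium rise, normalized to controls · Controls – ATP wells versus no-ATP DMSO wells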
# OX1R antag-2 – blocks the human orexin 1 receptor; O43613; OX1R-expressing cells, FRET antagonist read-out; inhibition, % at 6.6 µM; hit rate 1.8% among 330,000; in the data active = inhibition mostly above about 38%, no sharp cut-off; inactive = mostly below about 40%;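 also: 0% = agonist challenge alone and 100% = reference antagonist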
# GPR7 antag cf – human GPR7 antagonism, confirmation assay; shares compounds with GPR7 antag; GPR7-expressing cells, calcium fluorescence antagonist mode; inhibition, % at 4.4 µM; hit rate 52% among 2,400; AID 1952; in the data active = inhibition above about 24%;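 also: stimulated with the GPR7 agonist NPW; 0% = agonist plus vehicle and 100% = vehicle alone without agonist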
# MCHR1 antag – antagonizes human MCHR1, a GPR7 antagonist counter-screen. shares compounds with GPR7 antag. MCHR1-expressing cells, fluorescence antagonist assay. inhibition, % at 4.4 µM. hit rate 62% among 2,400. AID 2148; in the data active = inhibition above about 22%;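 also: 0% = vehicle with agonist and 100% = vehicle without agonist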
# Active calls of the source: *; nt = no result given. Sampled rows, rich in hits. Any-hit rate of the full collection: about 4.6%.
SMILES,TAAR1 ag,GPR7 antag,OX1R antag-1,TAAR1 antagonist,CHO parental Ca,OX1R antag-2,GPR7 antag cf,MCHR1 antag
c1ccc(-c2ccccc2-n2cnnn2)cc1,10,0,-11,11,12,8,nt,nt
CCn1ncc2c(=O)c(C(=O)c3ccccc3)c[nH]c21,-1,nt,nt,9,nt,nt,nt,nt
COCCCOc1cc(NCc2ccccc2)c2ncn(C(C)C)c2c1,15,nt,-22,-9,-19,14,nt,nt
O=C1CCCCC1CCS(=O)(=O)NCc1ccccc1 (configuration not stated),-1,nt,nt,9,nt,nt,nt,nt
COC(=O)c1cc2c(c3c4cc(F)ccc4n(S(=O)(=O)c4ccc(OC)cc4)c13)C(=O)N(C)C2,-1,nt,nt,14,nt,nt,nt,nt
CCC(C(=O)Nc1cccc(C(F)(F)F)c1)c1ccccc1 (configuration not stated),1,28*,-3,17,-4,43,8,47*
CCC(=O)N1CCc2cc(Br)cc(S(=O)(=O)N(C)c3ccc(OC)cc3)c21,7,38*,3,35,6,14,24,54*
Fc1ccc(C2CCNCC2COc2ccc3c(c2)OCO3)cc1 (configuration not stated),13,28*,4,-7,2,-5,36*,28*
Cc1ccccc1N(C(=O)c1snc(C(N)=O)c1N)C(C)C(=O)NC1CCCCC1 (configuration not stated),3,0,-12,-21,-13,19,nt,nt
COC(=O)C1CCCCN1C(=O)c1ccc2oc(C(C)C)nc2c1 (configuration not stated),-1,26*,-46,2,2,24,6,3
Cc1noc(C)c1S(=O)(=O)N(CC(=O)NCc1ccc2c(c1)OCO2)c1ccc(C(C)C)cc1,-3,-12,-8,-17,-13,8,nt,nt
CC(C)COc1ccc(-c2nnc(-c3ccco3)o2)cc1,10,2,-24,-8,-12,8,nt,nt
c1ccc2c(CSCCc3ccncc3)cccc2c1,19,-8,-30,24,-20,28,nt,nt
CCn1c(SCC(=O)NCc2ccco2)nc2ccccc2c1=O,9,-3,-12,-3,-9,22,nt,nt
c1ccc2c(c1)oc1c(N3CCOCC3)ncnc12,21,-8,-5,0,-3,28,nt,nt
Oc1ccc(/C=C/c2ccnc3ccccc23)cc1,14,0,14,-11,8,27,nt,nt
O=c1c2ccccc2ncn1-c1cccc([N+](=O)[O-])c1,0,nt,-6,-17,9,22,nt,nt
COc1ccc(CN(C)Cc2nc(Cc3cccc(F)c3)no2)c2cccnc12,12,30*,19,5,25,25,22,43*
CC(C)Cn1c(SCC(N)=O)nnc1-c1cccc(S(=O)(=O)N2CCOCC2)c1,3,nt,-7,-4,-1,1,nt,nt
Cc1c(CN2CCC(n3nccc3NC(=O)C3CCOC3)CC2)[nH]c2ccccc12 (configuration not stated),3,-10,nt,-14,nt,nt,nt,nt
O=C(N/N=C/c1cccc(O)c1)c1ccc(COc2cccc3cccnc23)cc1,19,-16,-21,10,-21,14,nt,nt
CCOC(=O)c1c(-c2ccc(OC)cc2)nc2nonc2c1N,2,6,-1,-2,-7,27,nt,nt
COc1ccc(-n2c(-c3ccc(Cl)cc3)c[n+]3c2CCc2ccccc2-3)cc1,10,31*,-21,5,-3,6,33*,35*
Cc1ccc2c(c1)[C@@H]1CN(C)CC[C@@H]1N2S(=O)(=O)c1ccc([N+](=O)[O-])cc1,14,29*,-15,9,9,44*,-10,18
CC(C)(C)NC(=O)c1oc2ccccc2c1COc1ccccc1,11,26*,-20,-4,-25,31,21,35*
SMILES,TAAR1 ag,GPR7 antag,OX1R antag-1,TAAR1 antagonist,CHO parental Ca,OX1R antag-2,GPR7 antag cf,MCHR1 antag
CC1(C(=O)NCCc2c[nH]c3ccccc23)CCN1Cc1csc2ccccc12 (configuration not stated),0,nt,nt,-9,nt,nt,nt,nt
C/C(=N\NC(=O)CCn1nnc2ccccc21)c1ccco1,3,21*,-4,-21,9,6,-6,11
O=C(CSCc1ccccc1)Nc1ccc2c(c1)C(=O)NC2=O,5,24*,-7,10,2,26,35*,34*
O=c1c2c([N+](=O)[O-])cc([N+](=O)[O-])cc2sn1-c1ccc(Br)cc1,nt,0,-11,nt,-5,19,nt,nt
CCc1cc2c(NCc3ccccc3)nc(C)nc2s1,1,23*,-14,-7,22,36,17,38*
O=[N+]([O-])c1ccc(N2CCN(c3ccc(F)cc3)CC2)nc1,2,47*,1,-7,3,2,45*,56*
CS(=O)(=O)N(Cc1ccc(Cl)cc1)c1ccc(C(=O)N2CCN(c3ccccc3)CC2)cc1,13,21*,24,34,34*,5,38*,46*
CC(C)N(c1ccccc1)c1ccc(NC(=O)[C@@H]2O[C@H](CO)[C@@H](O)[C@H]2O)cc1,1,nt,nt,12,nt,nt,nt,nt
COc1ccc(CCNC(=O)CC(=O)N/N=C/c2ccc(C(=O)O)cc2)cc1OC,2,-1,-19,-10,-7,9,nt,nt
CCCCc1c(-c2ccccc2OC)ncn1C(C)c1ccc(Cl)cc1 (configuration not stated),3,nt,nt,-5,nt,nt,nt,nt
Cc1ccc(-c2nn(-c3ccccc3)cc2CNCc2ccccc2)cc1,30,23*,8,31,-5,13,41*,53*
C=CCN1C(=O)c2n[nH]c(COC)c2C1c1ccc(Br)cc1 (configuration not stated),1,nt,nt,-2,nt,nt,nt,nt
CS(=O)(=O)N1CCN(c2ccccc2NC(=O)c2ccc([N+](=O)[O-])o2)CC1,10,-15,-2,8,-20,35,nt,nt
COc1ccc(-c2nc3c(Cl)cc(C(F)(F)F)cn3c2Cc2cccc(F)c2)cc1OC,-1,nt,nt,3,nt,nt,nt,nt
Cc1cccc(C(O)c2ncc(-c3ccccc3F)[nH]2)c1C (configuration not stated),4,nt,nt,-10,nt,nt,nt,nt
CCCCn1cnc2c(c(-c3ccccc3)c(-c3ccccc3)n2Cc2ccco2)c1=N,35,32*,-17,-13,-16,4,54*,97*
